ChEMBL document CHEMBL1126304 (J Med Chem, 1992)
Calls of active or inactive are those of the source. The calls are words filed in the database; no cut-off is given here.

Experiments:
[1] = target: Histamine H2 receptor (Cavia porcellus) (UniProt P47747); assay: Intrinsic activity against histamine H2 receptor; assay type: functional
Histamine H2 receptor = Histamine H2 receptor (Cavia porcellus, UniProt P47747); assay: Compound is evaluated for histamine H2 receptor agonistic activity in guinea pig cerebral cortex using [3H]tiotidine as radioligand; assay type: functional, tissue-based
Outline: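 H2-receptor binding measured on guinea pig cerebral cortex preparations by displacement of [3H]tiotidine. Displacement curves were fitted by nonlinear regression.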

[2] = target: Histamine H2 receptor (Cavia porcellus) (UniProt P47747); assay: Histamine H2 receptor agonistic activity in guinea pig right atrium; assay type: functional, tissue-based; settings: Cardiac atrium
Felis catus [3] = assay: In vivo activity against gastric secretion in conscious cat; assay type: functional, Stomach
Cavia porcellus = organism: Cavia porcellus; assay: In vitro activity against gastric secretion in isolated guinea pig stomach; assay type: functional
Felis catus [4] = assay: In vivo activity against gastric secretion in conscious cat; not active; assay type: functional, organism-based; settings: Stomach

Histamine H2 receptor, sequence (P47747 whole entry): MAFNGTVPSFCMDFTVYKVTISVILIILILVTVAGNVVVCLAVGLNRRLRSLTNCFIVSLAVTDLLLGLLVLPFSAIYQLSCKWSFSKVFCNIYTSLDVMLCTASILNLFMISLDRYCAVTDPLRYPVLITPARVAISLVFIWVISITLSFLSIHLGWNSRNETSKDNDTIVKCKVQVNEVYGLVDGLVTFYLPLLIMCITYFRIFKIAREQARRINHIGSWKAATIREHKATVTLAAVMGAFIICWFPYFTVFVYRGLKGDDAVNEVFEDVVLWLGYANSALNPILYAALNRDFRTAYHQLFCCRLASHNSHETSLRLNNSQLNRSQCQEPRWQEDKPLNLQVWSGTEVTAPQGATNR
Histamine H2 receptor (Cavia porcellus), sequence (P47747 whole entry): as above

Row | SMILES | Intrinsic activity [1] | Kd (Histamine H2 receptor) [µM] | pD2 [2] | further results
1 | NCCc1csc(N)n1 | 0.94 | 110 | 4.6 | –
2 | CNCCc1cnc(N)s1 | – | – | – | pD2 (Felis catus [3]): 6.52; pD2 (Cavia porcellus): 6.02
3 | Cc1nc(N)sc1CCN | 0.95 | 5.01 | – | –
4 | Cc1ncsc1CCN | 0.96 | 355 | 4.67 | –
5 | N=C(NCCCc1c[nH]cn1)NCCC(c1ccc(F)cc1)c1ccccn1 (stereo not drawn) | – | – | 8 | –
6 | Cc1nc(C)c(CCN)s1 | 0.97 | 174 | 3.78 | –
7 | N=C(NCCCc1c[nH]cn1)NCCC(c1ccccc1)c1ccccc1 | – | – | 7.7 | –
8 | N=C(N)NCCCc1c[nH]cn1 | – | – | 4.7 | –
9 | CN(C)CCCSC(=N)N | 1.06 | 26.3 | 5.67 | –
10 | CN(C)CCc1cnc(N(C)C)s1 | – | – | – | pD2 (Felis catus [4]): inactive
11 | NCCc1c[nH]cn1 | 1 | – | – | –
12 | CNc1ncc(CCN(C)C)s1 | – | – | – | pD2 (Felis catus [4]): inactive
13 | CN(C)CCc1cnc(N)s1 | – | – | – | pD2 (Felis catus [3]): 6.3; pD2 (Cavia porcellus): 5.81
14 | NCCc1cnc(N)s1 | 1 | 15.1 | 5.51 | pD2 (Felis catus [3]): 6.1
